Test results published in ChEMBL document CHEMBL1122463, “2,3-dihydro-3-(1-pyrryl)spiro[benzofuran-2,4'-piperidine]s and 2,3-dihydro-3-(1-pyrryl)spiro[benzofuran-2,3'-pyrrolidine]s: novel antihypertensive agents” (1983).
Values joined by “and” are separate entries in the source; they are usually repeats but may differ in a detail not shown here. Equal entries are not always repeated.

Experiments:
Canis familiaris [1] = test: Hemodynamic effect in sinoaortic- deafferented hypertensive dog measured as left ventricular pressure after 60 min of 10 mg/kg
Canis familiaris [2] = test: Hemodynamic effect in sinoaortic- deafferented hypertensive dog measured as heart rate after 30 min of 5 mg/kg dose; type: functional, Canis lupus familiaris
Canis familiaris [3] = test: effect of compound at a dose of 10 mg/kg iv, on standard cardiovascular in anesthetized normotensive dogs before administration of isoproterenol.; type: functional, Canis lupus familiaris, Heart
Outline: (§1)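 Bilateral vagotomy was performed. BP was recorded via a femoral artery, with iv dosing via a femoral vein; BP and heart rate were recorded continuously. Each iv challenge was given twice before test drug and once after. Challenge doses were epinephrine and norepinephrine 0.5–1.0 μg/kg, and isoproterenol and carbachol 0.25 μg/kg.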

Canis familiaris [4] = test: Mean arterial BP after administration at a dose of 10 mg/kg iv.; type: functional, Canis lupus familiaris
Canis familiaris [5] = test: effect of compound at a dose of 10 mg/kg iv, on standard cardiovascular in anesthetized normotensive dogs after administration of tyramine.; type: functional, Canis lupus familiaris, Heart
Canis familiaris [6] = test: effect of compound at a dose of 10 mg/kg iv, on standard cardiovascular in anesthetized normotensive dogs before administration of epinephrine.; type: functional, Canis lupus familiaris, Heart
Outline: as §1

Canis familiaris [7] = test: effect of compound at a dose of 10 mg/kg iv, on standard cardiovascular in anesthetized normotensive dogs after administration of isoproterenol.; type: functional, Canis lupus familiaris, Heart
Outline: as §1

Canis familiaris [8] = test: Hemodynamic effect in sinoaortic- deafferented hypertensive dog measured as mean arterial BP after 60 min of 5 mg/kg dose; type: functional, Canis lupus familiaris
Rattus norvegicus [9] = species on record: Rattus norvegicus; test: Oral hypotensive activity in spontaneously hypertensive rats by using tail-cuff method measured as the initial BP; type: functional, Blood
Outline: (§2)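 Okamoto-Aoki strain spontaneously hypertensive rats. Compounds were suspended in distilled water with Tween 80 and given orally every day at 50, 30, 10 or 3 mg/kg. Systolic BP was measured by tail-cuff plethysmography on day 1 (predose and 2 h), day 3 (predose and 2 h) and day 5 (predose, 2 and 4 h). The screen used 4 rats; dose-response used 4–8 rats per dose.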

Canis familiaris [10] = test: effect of compound at a dose of 10 mg/kg iv, on standard cardiovascular in anesthetized normotensive dogs before administration of carbachol.; type: functional, Canis lupus familiaris, Heart
Outline: as §1

Canis familiaris [11] = test: effect of compound at a dose of 10 mg/kg iv, on standard cardiovascular in anesthetized normotensive dogs after administration of epinephrine.; type: functional, Canis lupus familiaris, Heart
Outline: as §1

Canis familiaris [12] = test: Mean arterial BP before administration at a dose of 10 mg/kg iv.; type: functional, Canis lupus familiaris
Canis familiaris [13] = test: Hemodynamic effect in sinoaortic- deafferented hypertensive dog measured as cardiac output after 5 min of 10 mg/kg
Canis familiaris [14] = test: Hemodynamic effect in sinoaortic- deafferented hypertensive dog measured as heart rate after 60 min of 5 mg/kg dose; type: functional, Canis lupus familiaris
Canis familiaris [15] = test: Hemodynamic effect in sinoaortic- deafferented hypertensive dog measured as mean arterial BP after 0 min of 5 mg/kg dose; type: functional, Canis lupus familiaris
Canis familiaris [16] = test: effect of compound at a dose of 10 mg/kg iv, on standard cardiovascular in anesthetized normotensive dogs before administration of tyramine.; type: functional, Canis lupus familiaris, Heart
Canis familiaris [17] = test: Hemodynamic effect in sinoaortic- deafferented hypertensive dog measured as cardiac output after 0 min of 10 mg/kg
Rattus norvegicus [18] = species on record: Rattus norvegicus; test: Hypotensive activity in renal hypertensive rats by using tail-cuff method measured as BP on day/h postdrug; type: functional, Blood
Outline: (§3)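 Renal hypertension made in male Sprague-Dawley rats (Grollman modification). Under pentobarbital (50 mg/kg ip), the right kidney was removed and silk sutures tied around both poles of the left kidney to constrict it. After 3 weeks, rats with systolic BP >150 mmHg were used. Compound given po daily to 4 rats. Systolic BP by tail-cuff plethysmography at the listed day/hour after dosing.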

Rattus norvegicus [19] = species on record: Rattus norvegicus; test: hypotensive activity in renal hypertensive rats by using tail-cuff method measured as initial BP; type: functional, Blood
Outline: (§4)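 Renal hypertension (modified Grollman) was made in male Sprague-Dawley rats under pentobarbital sodium 50 mg/kg ip. The right kidney was removed, and silk sutures around both poles of the left kidney constricted the parenchyma. After 3 weeks of stabilization, rats with systolic BP >150 mmHg were used. Compounds were given orally. Systolic BP was measured by tail-cuff predose and at the stated day/h after dosing.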

Canis familiaris [20] = test: Mean heart rate after administration at a dose of 10 mg/kg iv.; type: functional, Canis lupus familiaris
Canis familiaris [21] = test: effect of compound at a dose of 10 mg/kg iv, on standard cardiovascular in anesthetized normotensive dogs before administration of norepinephrine.; type: functional, Canis lupus familiaris, Heart
Outline: as §1

Rattus norvegicus [22] = species on record: Rattus norvegicus; test: hypotensive activity in renal hypertensive rats by using tail-cuff method measured as BP on day/h postdrug; type: functional, Blood
Outline: as §4

Rattus norvegicus [23] = species on record: Rattus norvegicus; test: Oral hypotensive activity in spontaneously hypertensive rats by using tail-cuff method measured as change in systolic BP; type: functional, Blood
Outline: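 Okamoto-Aoki spontaneously hypertensive rats. Compound suspended in distilled water with Tween 80, given po daily, screening dose 50 mg/kg, dose-response at 50, 30, 10 or 3 mg/kg unless stated. Systolic BP by tail-cuff plethysmography on day 1 predose and 2 h, day 3 predose and 2 h, and day 5 predose, 2 and 4 h. Reported as peak decrease on day 3 (or day 5) at 2 h ± SEM. n = 4 in screen, 4–8 per dose.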

Rattus norvegicus [24] = species on record: Rattus norvegicus; test: Hypotensive activity in renal hypertensive rats by using tail-cuff method measured as change in BP on day/h postdrug; type: functional, Blood
Outline: as §3

Canis familiaris [25] = test: Hemodynamic effect in sinoaortic- deafferented hypertensive dog measured as left ventricular pressure after 0 min of 10 mg/kg
Canis familiaris [26] = test: Mean heart rate before administration at a dose of 10 mg/kg iv.; type: functional, Canis lupus familiaris
Canis familiaris [27] = test: Hemodynamic effect in sinoaortic- deafferented hypertensive dog measured as mean arterial BP after 5 min of 5 mg/kg dose; type: functional, Canis lupus familiaris
Canis familiaris [28] = test: Hemodynamic effect in sinoaortic- deafferented hypertensive dog measured as mean arterial BP after 30 min of 5 mg/kg dose; type: functional, Canis lupus familiaris
Canis familiaris [29] = test: Hemodynamic effect in sinoaortic- deafferented hypertensive dog measured as left ventricular pressure after 30 min of 10 mg/kg
Canis familiaris [30] = test: Hemodynamic effect in sinoaortic- deafferented hypertensive dog measured as cardiac output after 60 min of 10 mg/kg
Canis familiaris [31] = test: Hemodynamic effect in sinoaortic- deafferented hypertensive dog measured as left ventricular pressure after 5 min of 10 mg/kg
Canis familiaris [32] = test: effect of compound at a dose of 10 mg/kg iv, on standard cardiovascular in anesthetized normotensive dogs after administration of norepinephrine.; type: functional, Canis lupus familiaris, Heart
Outline: as §1

Rattus norvegicus [33] = test: Oral hypotensive activity in spontaneously hypertensive rats by using tail-cuff method measured as change in systolic BP at the dose of 50 mg/kg po.; type: functional, Blood
Outline: as §2

Canis familiaris [34] = test: Hemodynamic effect in sinoaortic- deafferented hypertensive dog measured as cardiac output after 30 min of 10 mg/kg
Canis familiaris [35] = test: effect of compound at a dose of 10 mg/kg iv, on standard cardiovascular in anesthetized normotensive dogs after administration of carbachol.; type: functional, Canis lupus familiaris, Heart
Outline: as §1

Rattus norvegicus [36] = test: Oral hypotensive activity in spontaneously hypertensive rats by using tail-cuff method measured as change in systolic BP at the dose of 30 mg/kg po.; type: functional, Blood
Outline: as §2

Canis familiaris [37] = test: Hemodynamic effect in sinoaortic- deafferented hypertensive dog measured as heart rate after 5 min of 5 mg/kg dose; type: functional, Canis lupus familiaris
Canis familiaris [38] = test: Hemodynamic effect in sinoaortic- deafferented hypertensive dog measured as heart rate after 0 min of 5 mg/kg dose; type: functional, Canis lupus familiaris
Rattus norvegicus [39] = test: (§5) Oral hypotensive activity in spontaneously hypertensive rats by using tail-cuff method measured as change in systolic BP at the dose of 5 mg/kg po.; type: functional, Blood
Outline: (§6)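 SHR of the Okamoto-Aoki strain, dosed orally every day with compound suspended in distilled water with Tween 80. Systolic pressure was taken by tail-cuff plethysmography on day 1 (predose, 2 h), day 3 (predose, 2 h) and day 5 (predose, 2 and 4 h). Initial BP is the pretreatment systolic pressure, with 4–8 rats per dose in the dose-response screen.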

Rattus norvegicus [40] = test: Oral hypotensive activity in spontaneously hypertensive rats by using tail-cuff method measured as change in systolic BP at the dose of 25 mg/kg po.; type: functional, Blood
Outline: as §6

Rattus norvegicus [41] = test: Oral hypotensive activity in spontaneously hypertensive rats by using tail-cuff method measured as change in systolic BP at the dose of 10 mg/kg po.; type: functional, Blood
Outline: as §6

Rattus norvegicus [42] = test: as §5; type: functional, Blood; remark: listed apart in the source
Outline: as §2

Rattus norvegicus [43] = species on record: Rattus norvegicus; test: Hypotensive activity in renal hypertensive rats by using tail-cuff method measured as initial BP; type: functional, Blood
Outline: as §3

Rattus norvegicus [44] = species on record: Rattus norvegicus; test: Hypotensive activity in renal hypertensive rats by using tail-cuff method measured as BP on (3/2)day/h postdrug; type: functional, Blood
Outline: as §3

Rattus norvegicus [45] = species on record: Rattus norvegicus; test: Hypotensive activity in renal hypertensive rats by using tail-cuff method measured as BP on (1/2) day/h postdrug; type: functional, Blood
Outline: as §3

Rattus norvegicus [46] = species on record: Rattus norvegicus; test: Hypotensive activity in renal hypertensive rats by using tail-cuff method measured as BP on (2/0) day/h postdrug; type: functional, Blood
Outline: as §3

Rattus norvegicus [47] = species on record: Rattus norvegicus; test: Hypotensive activity in renal hypertensive rats by using tail-cuff method measured as BP on (3/0) day/h postdrug; type: functional, Blood
Outline: as §3

Rattus norvegicus [48] = species on record: Rattus norvegicus; test: Hypotensive activity in renal hypertensive rats by using tail-cuff method measured as BP on (2/2) day/h postdrug; type: functional, Blood
Outline: as §3

CCN1CCC2(CC1)Oc1ccccc1C2n1cccc1 (centres undefined)
dP/dt (Canis familiaris [1]): 25.6 1/Pmax
Rate (Canis familiaris [2]): 126 beats min-1
BP (Canis familiaris [3]): -34.3 mmHg
BP (Canis familiaris [4]): 106.3 mmHg
BP (Canis familiaris [5]): 84.3 mmHg
BP (Canis familiaris [6]): 44.8 mmHg
BP (Canis familiaris [7]): -39.3 mmHg
BP (Canis familiaris [8]): 103 mmHg
BP (Rattus norvegicus [9]): 180 mmHg and 214 mmHg
BP (Canis familiaris [10]): -52 mmHg
BP (Canis familiaris [11]): 59.7 mmHg
BP (Canis familiaris [12]): 132.7 mmHg
Cardiac output (Canis familiaris [13]): 1600 mL/min
Rate (Canis familiaris [14]): 132 beats min-1
BP (Canis familiaris [15]): 165 mmHg
BP (Canis familiaris [16]): 64.3 mmHg
Cardiac output (Canis familiaris [17]): 2120 mL/min
BP (Rattus norvegicus [18]): 110 mmHg
BP (Rattus norvegicus [19]): 162 mmHg
Rate (Canis familiaris [20]): 126 beats min-1
BP (Canis familiaris [21]): 56.7 mmHg
BP (Rattus norvegicus [22]): 131 mmHg and 113 mmHg and 116 mmHg and 129 mmHg
Delta blood pressure (Rattus norvegicus [23]): 27 mmHg and 38 mmHg
Delta blood pressure (Rattus norvegicus [24]): 31 mmHg and 52 mmHg and 49 mmHg and 46 mmHg and 33 mmHg
dP/dt (Canis familiaris [25]): 27.2 1/Pmax
Rate (Canis familiaris [26]): 167 beats min-1
BP (Canis familiaris [27]): 121 mmHg
BP (Canis familiaris [28]): 98 mmHg
dP/dt (Canis familiaris [29]): 21.2 1/Pmax
Cardiac output (Canis familiaris [30]): 1600 mL/min
dP/dt (Canis familiaris [31]): 20.3 1/Pmax
BP (Canis familiaris [32]): 66 mmHg
BP (Rattus norvegicus [33]): 187 mmHg
Delta blood pressure (Rattus norvegicus [33]): 71 mmHg
Cardiac output (Canis familiaris [34]): 1530 mL/min
BP (Canis familiaris [35]): -37 mmHg
BP (Rattus norvegicus [36]): 187 mmHg
Delta blood pressure (Rattus norvegicus [36]): 71 mmHg
Rate (Canis familiaris [37]): 134 beats min-1
Rate (Canis familiaris [38]): 170 beats min-1

c1ccc2c(c1)OC1(CCNC1)C2n1cccc1 (centres undefined)
Delta blood pressure (Rattus norvegicus [39]): 17 mmHg
BP (Rattus norvegicus [40]): 181 mmHg
Delta blood pressure (Rattus norvegicus [40]): 13 mmHg
BP (Rattus norvegicus [41]): 179 mmHg
Delta blood pressure (Rattus norvegicus [41]): 36 mmHg
BP (Rattus norvegicus [42]): 200 mmHg
BP (Rattus norvegicus [33]): 223 mmHg
Delta blood pressure (Rattus norvegicus [33]): 58 mmHg

C[C@H](CS)C(=O)N1CCC[C@H]1C(=O)O [CAPTOPRIL]
BP (Rattus norvegicus [43]): 192 mmHg
BP (Rattus norvegicus [44]): 152 mmHg
BP (Rattus norvegicus [45]): 181 mmHg
BP (Rattus norvegicus [46]): 185 mmHg
BP (Rattus norvegicus [47]): 163 mmHg
BP (Rattus norvegicus [48]): 169 mmHg
